# According to ChEMBL document CHEMBL1926522, “PEG-SO(3)H catalyzed synthesis and cytotoxicity of α-aminophosphonates” (Eur J Med Chem, 2012):
# Assays:
# [1] = tested on: K562; assay: Cytotoxicity against human K562 cells after 24 hrs by MTT assay; type: functional, cell-based; conditions: K562, 24 h
# Procedure, shortened: (§1)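 Cells from NCCS Pune, grown in RPMI-1640 with 10% heat-inactivated FBS, penicillin/streptomycin and glutamine at 37 °C, 5% CO2. Cells were washed with PBS and exposed for 24 h, first at 1, 10 and 100, then at 2–64. MTT (5 mg/mL in PBS) added for 2 h, then DMSO. IC50 read graphically from concentration vs % inhibition plot. Each point is the average of two determinations.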
# [2] = tested on: COLO 205; assay: Cytotoxicity against human COLO205 cells after 24 hrs by MTT assay; type: functional, cell-based; conditions: COLO 205, 24 h; procedure, shortened: as §1
# [3] = tested on: K562; assay: Growth inhibition of human K562 cells at 1 uM after 24 hrs by MTT assay relative to control; type: functional; conditions: K562, 24 h, read-out: GI
# Procedure, shortened: (§2)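 Exponentially growing cells in RPMI-1640 with 10% heat-inactivated FBS, 37 °C, 5% CO2. Treated 24 h at the single stated concentration. MTT (5 mg/mL in PBS) added for 2 h at 37 °C, then DMSO. Percent proliferation inhibition was calculated versus control. Independent experiments in duplicate, values averaged from two determinations.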
# [4] = tested on: K562; assay: Growth inhibition of human K562 cells at 10 uM after 24 hrs by MTT assay relative to control; type: functional; conditions: K562, 24 h, read-out: GI; procedure, shortened: as §2
# [5] = tested on: COLO 205; assay: Growth inhibition of human COLO205 cells at 1 uM after 24 hrs by MTT assay relative to control; type: functional; conditions: COLO 205, 24 h, read-out: GI; procedure, shortened: as §2
# [6] = tested on: COLO 205; assay: Growth inhibition of human COLO205 cells at 10 uM after 24 hrs by MTT assay relative to control; type: functional; conditions: COLO 205, 24 h, read-out: GI; procedure, shortened: as §2
# [7] = Growth inhibition of human HEK293 cells at 1 uM after 24 hrs by MTT assay relative to control; type: cell-based; conditions: read-out: GI; procedure, shortened: as §2
# [8] = Growth inhibition of human HEK293 cells at 10 uM after 24 hrs by MTT assay relative to control; type: cell-based; conditions: read-out: GI; procedure, shortened: as §2
# [9] = Lipophilicity, log P of the compound; type: physicochemical; conditions: octanol/water
Structure (SMILES),IC50 [1],IC50 [2],inhibition of growth at 1 µM [3],inhibition of growth at 10 µM [4],inhibition of growth at 1 µM [5],inhibition of growth at 10 µM [6],"inhibition at 24 h, 1 µM [7]","inhibition at 24 h, 10 µM [8]",logP [9]
CCOP(=O)(OCC)C(Nc1ccccc1)c1ccc(-c2ccncc2)cc1 (configuration not stated),> 100 µM,18 µM,0%,0%,18.1%,31%,0%,0%,–
CCOP(=O)(OCC)C(Nc1ccc(F)c(Cl)c1)c1ccc(-c2ccncc2)cc1 (configuration not stated),22 µM,10 µM,26%,26.2%,44.5%,47%,0.2%,1.2%,–
CCOP(=O)(OCC)C(Nc1cccc(Br)c1)c1ccc(-c2ccncc2)cc1 (configuration not stated),10 µM,5 µM,41.7%,53.8%,31.3%,71.6%,1%,2.3%,5.72
CCOP(=O)(OCC)C(Nc1ccc(Cl)c([N+](=O)[O-])c1)c1ccc(-c2ccncc2)cc1 (configuration not stated),19 µM,12 µM,14.3%,24.9%,35%,45.1%,1.2%,3.4%,–
CCOP(=O)(OCC)C(Nc1cccc([N+](=O)[O-])c1)c1ccc(-c2ccncc2)cc1 (configuration not stated),20 µM,14 µM,0%,25.8%,39.5%,41.1%,0%,1.2%,–
CCOP(=O)(OCC)C(Nc1ccncc1)c1ccc(-c2ccncc2)cc1 (configuration not stated),32 µM,10 µM,0%,15.7%,14%,53.4%,0.5%,1.9%,–
CCOP(=O)(OCC)C(NCc1cccnc1)c1ccc(-c2ccncc2)cc1 (configuration not stated),10 µM,8 µM,26%,48.4%,27.6%,60.1%,3.1%,3.6%,4.55
CCOP(=O)(OCC)C(Nc1nccs1)c1ccc(-c2ccncc2)cc1 (configuration not stated),24 µM,10 µM,0%,24%,37.1%,47.9%,1%,2.5%,–
CCOP(=O)(OCC)C(Nc1nc2ccccc2s1)c1ccc(-c2ccncc2)cc1 (configuration not stated),35 µM,15 µM,0%,15.7%,36.6%,41%,2.5%,2.5%,–
CCOP(=O)(OCC)C(Nc1nc2ccc([N+](=O)[O-])cc2s1)c1ccc(-c2ccncc2)cc1 (configuration not stated),31 µM,10 µM,0.9%,18.9%,34.4%,48.1%,0%,0.3%,–
